According to ChEMBL document CHEMBL2176871, “Development of ligands at γ-aminobutyrric acid type A (GABAA) receptor subtype as new agents for pain relief” (Bioorg Med Chem, 2011):
Calls of active or inactive are those of the source.

Tests used:
[1] = test system: Rattus norvegicus; test: Antinociceptive activity in Sprague-Dawley rat mononeuropathy pain model assessed as increase in injured paw pressure at 30 mg/kg, po after 45 mins by paw pressure test relative to non-treated control; type: functional
How it was run: (§1)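 Chronic constriction injury: loose ligatures placed on the common sciatic nerve under chloral hydrate; contralateral sham dissection. Tested 14 days after surgery. Paw pressure applied at 32 g/s; threshold taken as the force causing the first struggle; cut-off 250 g; pretest outliers (<40 g or >75 g) excluded. Oral dosing in 10 ml/kg; read at 15, 30 and 45 min; compared with a CMC-treated group.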

[2] = species: Bos taurus; test: Displacement of [3H]Ro151788 from GABA(A)/BzR in bovine cerebral cortex membrane at 10 uM; type: cell membranes
How it was run: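 Bovine cerebral cortex membranes in 50 mM Tris-citrate pH 7.4; [3H]flumazenil displacement. Compounds first tested at a fixed 10 µM; Ki determined only when inhibition exceeded 80%, using at least six concentrations. Five experiments run in triplicate; IC50 obtained by iterative curve fitting and converted to Ki with the Cheng–Prusoff equation.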

[3] = test system: Rattus norvegicus; test: Antinociceptive activity in Sprague-Dawley rat mononeuropathy pain model assessed as increase in injured paw pressure at 30 mg/kg, po after 30 mins by paw pressure test relative to non-treated control; type: functional; how it was run: as §1
[4] = test system: Mus musculus; test: Antihyperalgesic activity against streptozotocin-induced hyperalgesia in Swiss albino mouse […] assessed as licking latency time at 30 mg/kg, po after 60 mins by hot plate test (reference value: 10.6 +/- 0.7 secs); type: functional
[5] = test system: Mus musculus; test: Antihyperalgesic activity Swiss albino mouse […] assessed as licking latency time at 30 mg/kg, po after 45 mins by hot plate test (reference value: 17.4 +/- 1.2 secs); type: functional
How it was run: (§2)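 Hot plate at 52.5 ± 0.1 °C in non-diabetic male Swiss mice. Latency to licking of fore or hind paws was timed before dosing and every 15 min up to 60 min after oral dosing. Mice with pretest latencies below 12 s or above 18 s were excluded. Cut-off was 45 s.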

[6] = test system: Rattus norvegicus; test: Toxicity in Sprague-Dawley rat mononeuropathy pain model assessed as effect on contralateral paw pressure at 30 mg/kg, po after 30 mins by paw pressure test; type: organism-based; design: dose 30 mg/kg, route oral; conditions: in vivo, 0.5 h
How it was run: (§3)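 Same sciatic-ligation rat model, 14 days after surgery. Threshold measured on the non-operated contralateral hind paw by analgesimeter at 32 g/s; first-struggle endpoint; 250 g cut-off; pretest rats outside 40–75 g rejected. Compound given po in 10 ml/kg; readings at 15, 30 and 45 min.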

[7] = test system: Rattus norvegicus; test: Antinociceptive activity in Sprague-Dawley rat mononeuropathy pain model assessed as increase in injured paw pressure at 30 mg/kg, po after 15 mins by paw pressure test relative to non-treated control; type: functional; how it was run: as §1
[8] = test system: Rattus norvegicus; test: Toxicity in Sprague-Dawley rat mononeuropathy pain model assessed as effect on contralateral paw pressure at 30 mg/kg, po after 45 mins by paw pressure test; type: organism-based; design: dose 30 mg/kg, route oral; conditions: in vivo, 0.75 h; how it was run: as §3
[9] = test system: Mus musculus; test: Antihyperalgesic activity against streptozotocin-induced hyperalgesia in Swiss albino mouse […] assessed as licking latency time at 30 mg/kg, po after 15 mins by hot plate test (reference value: 10.6 +/- 0.7 secs); type: functional
[10] = test system: Rattus norvegicus; test: Antinociceptive activity in Sprague-Dawley rat mononeuropathy pain model assessed as increase in injured paw pressure at 100 mg/kg, po after 15 mins by paw pressure test relative to non-treated control; type: functional; how it was run: as §1
[11] = test system: Rattus norvegicus; test: Toxicity in Sprague-Dawley rat mononeuropathy pain model assessed as effect on contralateral paw pressure at 100 mg/kg, po after 30 mins by paw pressure test; type: organism-based; design: dose 100 mg/kg, route oral; conditions: in vivo, 0.5 h; how it was run: as §3
[12] = test system: Rattus norvegicus; test: Toxicity in Sprague-Dawley rat mononeuropathy pain model assessed as effect on contralateral paw pressure at 100 mg/kg, po after 15 mins by paw pressure test; type: organism-based; design: dose 100 mg/kg, route oral; conditions: in vivo, 0.25 h; how it was run: as §3
[13] = test system: Mus musculus; test: Antihyperalgesic activity Swiss albino mouse […] assessed as licking latency time at 30 mg/kg, po after 30 mins by hot plate test (reference value: 17.4 +/- 1.2 secs); type: functional; how it was run: as §2
[14] = test system: Mus musculus; test: Antihyperalgesic activity Swiss albino mouse […] assessed as licking latency time at 30 mg/kg, po after 15 mins by hot plate test (reference value: 17.4 +/- 1.2 secs); type: functional; how it was run: as §2
[15] = test system: Mus musculus; test: Antihyperalgesic activity against streptozotocin-induced hyperalgesia in Swiss albino mouse […] assessed as licking latency time at 30 mg/kg, po after 45 mins by hot plate test (reference value: 10.6 +/- 0.7 secs); type: functional
[16] = test system: Rattus norvegicus; test: Antinociceptive activity in Sprague-Dawley rat mononeuropathy pain model assessed as increase in injured paw pressure at 100 mg/kg, po after 30 mins by paw pressure test relative to non-treated control; type: functional; how it was run: as §1
[17] = test system: Mus musculus; test: Antihyperalgesic activity Swiss albino mouse […] assessed as licking latency time at 30 mg/kg, po after 60 mins by hot plate test (reference value: 17.4 +/- 1.2 secs); type: functional; how it was run: as §2
[18] = test system: Mus musculus; test: Antihyperalgesic activity against streptozotocin-induced hyperalgesia in Swiss albino mouse […] assessed as licking latency time at 30 mg/kg, po after 30 mins by hot plate test (reference value: 10.6 +/- 0.7 secs); type: functional
[19] = test system: Rattus norvegicus; test: Antinociceptive activity in Sprague-Dawley rat mononeuropathy pain model assessed as increase in injured paw pressure at 100 mg/kg, po after 45 mins by paw pressure test relative to non-treated control; type: functional; how it was run: as §1
[20] = test system: Mus musculus; test: Anticonvulsant activity in Swiss albino mouse […] assessed as protection against intraperitoneally administered pentylenetetrazol-induced seizures at 30 mg/kg, po after 30 mins; type: functional
How it was run: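 Male Swiss albino mice. Compounds given po and PTZ 90 mg/kg injected 30 min later; PTZ was dissolved in 0.9% NaCl saline. Clonic generalized convulsions were recorded over 30 min. Each value is the mean of 10 mice. The methods give the PTZ route as s.c. and the table footnote gives it as ip.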

[21] = test system: Mus musculus; test: Anxiolytic-like activity in Swiss albino mouse at 30 mg/kg, po after 30 mins by light/dark box test; type: functional, organism-based; design: dose 30 mg/kg
How it was run: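 Male Swiss mice tested in a two-compartment light/dark box. Transfers between compartments and time spent in the lit side recorded. Compound given po 30 min before testing, in 10 ml/kg; flumazenil given i.p. for antagonism; 8 mice per group.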

[22] = test system: Mus musculus; test: Analgesic activity in Swiss albino mouse abdominal constriction model assessed as decrease in number of acetic acid-induced writhing at 30 to 60 mg/kg, po after 30 mins; type: functional, organism-based; conditions: Abdomen
How it was run: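 Male Swiss albino mice (23–30 g). Compounds given po in 1% CMC vehicle 30 min before the test. Acetic acid 0.6% injected i.p. at 10 ml/kg. Stretching movements were counted for 10 min, starting 5 min after the acetic acid injection. 8–15 mice per group.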

[23] = test system: Rattus norvegicus; test: Toxicity in Sprague-Dawley rat mononeuropathy pain model assessed as effect on contralateral paw pressure at 100 mg/kg, po after 45 mins by paw pressure test; type: organism-based; design: dose 100 mg/kg, route oral; conditions: in vivo, 0.75 h; how it was run: as §3
[24] = test system: Rattus norvegicus; test: Toxicity in Sprague-Dawley rat mononeuropathy pain model assessed as effect on contralateral paw pressure at 30 mg/kg, po after 15 mins by paw pressure test; type: organism-based; design: dose 30 mg/kg, route oral; conditions: in vivo, 0.25 h; how it was run: as §3

inhibition [2]: > 80%
Structure (SMILES): CCCCCOc1ccc2c(c1)n1ncc(I)c1n[n+]2[O-]
Activity [1]: 34.2 g
Activity [3]: 37.5 g
Time [4]: 9.1 s
Time [5]: 17.1 s
Activity [6]: 61.2 g
Activity [7]: 35.6 g
Activity [8]: 63.1 g
Time [9]: 9.2 s
Activity [10]: 39.2 g
Activity [11]: 61.3 g
Activity [12]: 57.4 g
Time [13]: 16.7 s
Time [14]: 18.3 s
Time [15]: 10.4 s
Activity [16]: 38.4 g
Time [17]: 17.5 s
Time [18]: 9.8 s
Activity [19]: 33.9 g
Activity [20]: 0%
Activity [21]: Active
Activity [22]: inactive
Activity [23]: 60.5 g
Activity [24]: 57.3 g
